These results are taken from ChEMBL document CHEMBL5329183, “Naphthylthiazoles: a class of broad-spectrum antifungals” (RSC Med Chem, 2023).

The subject of one data set is Staphylococcus aureus. The data set is described as follows: Antibacterial activity against Methicillin-resistant Staphylococcus aureus USA300 assessed as inhibition of bacterial growth. The class given is functional.
Data set [1] deals with Escherichia coli. The data set is described as follows: Antibacterial activity against Escherichia coli JW55031 harboring tolC mutant assessed as inhibition of bacterial growth. The class given is functional.
The test system of the next data set is Clostridioides difficile. The data set is described as follows: Antibacterial activity against Clostridium difficile ATCC BAA1870 assessed as inhibition of bacterial growth. The class given is functional.
A further data set concerns Candida albicans. The data set is described as follows: Antifungal activity against wild type Candida albicans SC5314 assessed as inhibition of fungal growth. The class given is functional.
The subject of data set [2] is Escherichia coli. The data set is described as follows: Antibacterial activity against wild type Escherichia coli BW25113 assessed as inhibition of bacterial growth. The class given is functional.
Data set [3] concerns Aspergillus fumigatus. The data set is described as follows: Antifungal activity against Aspergillus fumigatus NR 35303 assessed as inhibition of fungal growth incubated for 24 hrs by broth microdilution method. The class given is functional. In a few lines: (§1)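 Broth microdilution per CLSI guidelines against clinical isolates, incubated at 35 °C for 24 h (Candida, Aspergillus) or 48 h (Cryptococcus). MIC was the lowest concentration giving 50% growth inhibition.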
In general terms: Dilution methods test growth across graded concentrations, often in twofold steps.

Data set [4] concerns Aspergillus fumigatus. The data set is described as follows: Antifungal activity against Aspergillus fumigatus NR 35304 assessed as inhibition of fungal growth incubated for 24 hrs by broth microdilution method. The class given is functional. The essentials:
as §1

Data set [5] in a line: Apparent permeability of the compound measured after 4 hrs by PAMPA assay. The class given is ADME. In a few lines: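 PAMPA: compound was placed in pH 6.5 donor buffer across a lipid-pretreated PVDF filter from pH 7.4 acceptor buffer, and incubated 4 h at ambient temperature. Donor and acceptor amounts at start and end were measured by UV absorbance to give apparent permeability.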
Background: In PAMPA a lipid-coated filter parts donor from acceptor wells.

Broadly, the MIC is the lowest concentration that inhibits growth of the organism. The Papp is the rate of passage across a membrane or cell layer, normalised by area and donor concentration.

In brackets after ≈: the same amount, converted by molar mass.

Regarding `Cc1nc(-c2ccc3ccccc3c2)sc1-c1nnc(N2CCC[C@H]2CO)o1`, the MIC in the data set on Staphylococcus aureus, in the data set on Escherichia coli [1], in the data set with Clostridioides difficile, with Candida albicans and in the data set on Escherichia coli [2] was greater than 64 µg/mL throughout.

Take `Cc1nc(-c2ccc3ccccc3c2)sc1-c1nnc(N2CCCCC2CN)o1` (stereo not given): the MIC with Staphylococcus aureus was greater than 64 µg/mL; in the data set with Escherichia coli [1], greater than 64 µg/mL; with Clostridioides difficile, 32 µg/mL (≈ 78.9 µM); in the data set with Candida albicans it was greater than 64 µg/mL; with Escherichia coli [2], greater than 64 µg/mL.

Consider `Cc1nc(-c2ccc3ccccc3c2)sc1-c1nnc(N2CCC[C@H]2C(N)=O)o1`, for which the MIC with Staphylococcus aureus, in the data set with Escherichia coli [1], in the data set with Clostridioides difficile, in the data set with Candida albicans and in the data set on Escherichia coli [2] was greater than 64 µg/mL each time.

Take `Cc1nc(-c2ccc3ccccc3c2)sc1-c1nnc(N[C@H]2CC[C@H](N)CC2)o1`: the MIC is 64 µg/mL (≈ 158 µM) in the data set with Staphylococcus aureus; greater than 64 µg/mL with Escherichia coli [1]; 64 µg/mL (≈ 158 µM) in the data set with Clostridioides difficile; 64 µg/mL (≈ 158 µM) in the data set on Candida albicans; greater than 64 µg/mL in the data set on Escherichia coli [2].

With `Cc1nc(-c2ccc3ccccc3c2)sc1-c1nnc(N2CCC[C@@H]2C(N)=O)o1`, the MIC in the data set with Staphylococcus aureus, in the data set on Escherichia coli [1], in the data set with Clostridioides difficile, with Candida albicans and in the data set with Escherichia coli [2] was greater than 64 µg/mL throughout.

`Cc1nc(-c2ccc3ccccc3c2)sc1-c1nnc(N2CCC(N)C2)o1` (stereo not given): the MIC with Staphylococcus aureus was greater than 64 µg/mL; with Escherichia coli [1] it was greater than 64 µg/mL; in the data set on Clostridioides difficile, greater than 64 µg/mL; in the data set on Candida albicans, 8 µg/mL (≈ 21.2 µM); in the data set with Escherichia coli [2], greater than 64 µg/mL.

For the compound `CCCNc1nnc(-c2sc(-c3ccc4ccccc4c3)nc2C)o1`, the MIC in the data set on Staphylococcus aureus, in the data set on Escherichia coli [1], with Clostridioides difficile, in the data set with Candida albicans and with Escherichia coli [2] was greater than 64 µg/mL in each case.

For `Cc1nc(-c2ccc3ccccc3c2)sc1-c1nnc(N2CCC[C@@H]2CO)o1`, the MIC in the data set on Staphylococcus aureus is greater than 64 µg/mL; in the data set with Escherichia coli [1], greater than 64 µg/mL; in the data set with Clostridioides difficile, 16 µg/mL (≈ 40.8 µM); with Candida albicans, greater than 64 µg/mL; in the data set on Escherichia coli [2], greater than 64 µg/mL.

Take `Cc1nc(-c2ccc3ccccc3c2)sc1-c1nnc(NCC(=N)N)o1`: the MIC with Staphylococcus aureus is greater than 64 µg/mL; in the data set on Escherichia coli [1], greater than 64 µg/mL; with Clostridioides difficile, 64 µg/mL (≈ 176 µM); with Candida albicans, 32 µg/mL (≈ 87.8 µM); in the data set with Escherichia coli [2] it was greater than 64 µg/mL.

With `Cc1nc(-c2ccc3ccccc3c2)sc1-c1nnc(N2CC[C@H](N(C)C)C2)o1`, the MIC is greater than 64 µg/mL in the data set on Staphylococcus aureus; greater than 64 µg/mL in the data set with Escherichia coli [1]; greater than 64 µg/mL in the data set on Clostridioides difficile; 8 µg/mL (≈ 19.7 µM) in the data set with Candida albicans; greater than 64 µg/mL in the data set on Escherichia coli [2].

As to `Cc1nc(-c2ccc3ccccc3c2)sc1-c1nnc(NCCN)o1`, the MIC with Staphylococcus aureus is 32 µg/mL (≈ 91.1 µM); with Escherichia coli [1], 64 µg/mL (≈ 182 µM); in the data set with Clostridioides difficile, 64 µg/mL (≈ 182 µM); with Candida albicans it was 32 µg/mL (≈ 91.1 µM); with Escherichia coli [2], greater than 64 µg/mL.

Consider `Cc1nc(-c2ccc3ccccc3c2)sc1-c1nnc(N2CC[C@@H](N(C)C)C2)o1`, for which the MIC was 4 µg/mL (≈ 9.86 µM) in the data set with Staphylococcus aureus; 32 µg/mL (≈ 78.9 µM) in the data set on Escherichia coli [1]; 16 µg/mL (≈ 39.5 µM) in the data set on Clostridioides difficile; 32 µg/mL (≈ 78.9 µM) in the data set with Candida albicans; greater than 64 µg/mL in the data set on Escherichia coli [2].

On to `CCNc1nnc(-c2sc(-c3ccc4ccccc4c3)nc2C)o1`, for which the minimal inhibitory concentration (MIC) in the data set on Staphylococcus aureus is 64 µg/mL (≈ 190 µM); in the data set with Escherichia coli [1], 64 µg/mL (≈ 190 µM); with Clostridioides difficile it was 64 µg/mL (≈ 190 µM); in the data set on Candida albicans, greater than 64 µg/mL; with Escherichia coli [2], greater than 64 µg/mL.

Turning to `CCC(C)n1ncn(-c2ccc(N3CCN(c4ccc(OCC5COC(Cn6cncn6)(c6ccc(Cl)cc6Cl)O5)cc4)CC3)cc2)c1=O` (stereo not given) [ITRACONAZOLE], the MIC in the data set with Aspergillus fumigatus [3] and in the data set on Aspergillus fumigatus [4] was 1 µg/mL (≈ 1.42 µM) each time.

Regarding `CC(C(=O)O)c1cccc(C(=O)c2ccccc2)c1` (stereo not given) [KETOPROFEN], in data set [5], the Papp at 4 h amounted to 10.2 ×10⁻⁶ cm/s.

Regarding `CC(=O)NC[C@H]1CN(c2ccc(N3CCOCC3)c(F)c2)C(=O)O1` [LINEZOLID], the MIC in the data set on Staphylococcus aureus was 1 µg/mL (≈ 2.96 µM); in the data set on Escherichia coli [1] it was 8 µg/mL (≈ 23.7 µM); in the data set with Clostridioides difficile, 1 µg/mL (≈ 2.96 µM); with Escherichia coli [2] it was greater than 64 µg/mL.

`CC(C)NCC(O)COc1cccc2ccccc12` (stereo not given) [PROPRANOLOL]: in data set [5], the Papp at 4 h worked out at 76.6 ×10⁻⁶ cm/s.

On to GENTAMICIN, for which the MIC with Escherichia coli [1] and in the data set on Escherichia coli [2] was less than 0.5 µg/mL each time.
